Measured values published in ChEMBL document CHEMBL4196164, “Tariquidar-Related Chalcones and Ketones as ABCG2 Modulators” (ACS Med Chem Lett, 2018).

Legend:
[1] = biological target: ABCB1 (Homo sapiens, UniProt P08183); assay: Inhibition of ABCB1 in human KBV1 cells at 10 uM measured after 10 mins by calcein-AM dye based fluorescence assay relative to 10 uM tariquidar; format: cell-based; conditions: probe calcein-AM
[2] = biological target: ABCC1 (Homo sapiens, UniProt P33527); assay: Inhibition of human ABCC1 expressed in MDCK2 cells at 10 uM after 60 mins by calcein-AM dye based fluorescence assay relative to 30 uM reversan; format: cell-based; conditions: MDCK2 cells that express human ABCC1, probe calcein-AM
Sequence of ABCC1 (P33527 whole entry): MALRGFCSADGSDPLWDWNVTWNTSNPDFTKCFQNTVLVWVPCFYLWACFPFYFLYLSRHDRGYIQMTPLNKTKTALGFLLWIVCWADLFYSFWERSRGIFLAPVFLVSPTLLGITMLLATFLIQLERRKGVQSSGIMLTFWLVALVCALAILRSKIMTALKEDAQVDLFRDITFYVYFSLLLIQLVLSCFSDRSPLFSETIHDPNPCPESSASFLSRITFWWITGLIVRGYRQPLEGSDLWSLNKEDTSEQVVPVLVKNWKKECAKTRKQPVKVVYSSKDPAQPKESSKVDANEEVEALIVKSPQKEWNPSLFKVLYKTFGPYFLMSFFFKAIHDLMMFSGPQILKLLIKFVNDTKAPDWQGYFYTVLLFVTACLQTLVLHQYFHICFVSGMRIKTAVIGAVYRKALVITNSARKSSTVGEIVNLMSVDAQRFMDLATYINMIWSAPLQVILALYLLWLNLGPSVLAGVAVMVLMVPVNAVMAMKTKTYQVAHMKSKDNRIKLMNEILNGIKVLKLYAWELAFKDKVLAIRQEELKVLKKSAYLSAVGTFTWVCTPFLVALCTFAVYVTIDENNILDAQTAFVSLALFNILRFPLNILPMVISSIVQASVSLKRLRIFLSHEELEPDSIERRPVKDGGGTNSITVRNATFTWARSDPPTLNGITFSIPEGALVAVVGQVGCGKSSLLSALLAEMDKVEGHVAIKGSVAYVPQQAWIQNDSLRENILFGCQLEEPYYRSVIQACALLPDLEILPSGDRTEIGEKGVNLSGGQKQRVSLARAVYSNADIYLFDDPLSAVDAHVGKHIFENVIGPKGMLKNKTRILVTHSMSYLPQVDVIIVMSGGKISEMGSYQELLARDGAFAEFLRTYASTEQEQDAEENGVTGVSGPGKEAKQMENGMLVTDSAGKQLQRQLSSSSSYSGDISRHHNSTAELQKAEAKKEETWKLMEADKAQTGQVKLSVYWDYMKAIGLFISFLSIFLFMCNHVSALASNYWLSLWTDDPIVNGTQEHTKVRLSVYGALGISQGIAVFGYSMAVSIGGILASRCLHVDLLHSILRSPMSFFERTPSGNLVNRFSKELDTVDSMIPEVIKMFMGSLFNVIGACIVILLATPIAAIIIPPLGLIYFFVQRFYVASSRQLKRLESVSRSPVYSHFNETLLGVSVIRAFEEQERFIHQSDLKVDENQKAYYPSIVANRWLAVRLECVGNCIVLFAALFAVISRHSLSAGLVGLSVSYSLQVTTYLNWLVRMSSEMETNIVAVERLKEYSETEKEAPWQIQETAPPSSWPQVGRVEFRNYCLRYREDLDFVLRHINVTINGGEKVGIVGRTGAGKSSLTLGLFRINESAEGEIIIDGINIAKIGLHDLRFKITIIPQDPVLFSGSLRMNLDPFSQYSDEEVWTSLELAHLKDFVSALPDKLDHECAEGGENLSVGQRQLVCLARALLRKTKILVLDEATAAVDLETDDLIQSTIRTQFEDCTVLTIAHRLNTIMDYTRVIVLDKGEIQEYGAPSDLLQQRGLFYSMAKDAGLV

[3] = biological target: T1, Broad substrate specificity ATP-binding cassette transporter ABCG2 (Homo sapiens, UniProt Q9UNQ0); assay: Inhibition of ABCG2 in human MCF7/Topo cells after 2 hrs by Hoechst 33342 staining based fluorescence assay; format: cell-based
T1 sequence (Q9UNQ0 whole entry): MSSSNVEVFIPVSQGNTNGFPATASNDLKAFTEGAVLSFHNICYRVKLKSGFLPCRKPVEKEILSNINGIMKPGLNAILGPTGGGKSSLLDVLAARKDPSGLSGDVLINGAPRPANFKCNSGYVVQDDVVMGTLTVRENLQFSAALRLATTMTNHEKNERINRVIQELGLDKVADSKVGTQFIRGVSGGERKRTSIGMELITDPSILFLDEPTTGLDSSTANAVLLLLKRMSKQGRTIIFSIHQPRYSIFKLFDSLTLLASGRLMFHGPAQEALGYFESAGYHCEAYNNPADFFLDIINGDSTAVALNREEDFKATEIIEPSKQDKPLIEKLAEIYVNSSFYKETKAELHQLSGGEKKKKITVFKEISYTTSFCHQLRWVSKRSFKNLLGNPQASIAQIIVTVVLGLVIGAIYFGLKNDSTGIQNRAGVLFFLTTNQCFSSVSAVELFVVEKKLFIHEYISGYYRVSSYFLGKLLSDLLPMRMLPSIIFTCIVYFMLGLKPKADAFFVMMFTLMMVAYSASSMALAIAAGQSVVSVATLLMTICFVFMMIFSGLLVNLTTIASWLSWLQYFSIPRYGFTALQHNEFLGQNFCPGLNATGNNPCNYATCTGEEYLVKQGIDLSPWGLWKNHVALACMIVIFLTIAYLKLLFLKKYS
Outline: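 ABCG2-overexpressing MCF-7/Topo cells, Hoechst 33342 accumulation in microplate format; inhibition expressed relative to 10 μM FTC (100%). Relative IC50 taken as the midpoint between lower and upper plateaus of each compound's own concentration–response curve, from four-parameter fit; mean ± SEM of three independent experiments in triplicate.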

[4] = biological target: T2, ABCG2 (Homo sapiens, UniProt Q9UNQ0); assay: Inhibition of ABCG2 in human MCF7/Topo cells at 100 uM after 2 hrs by Hoechst 33342 staining based fluorescence assay relative to 10 uM FTC; format: cell-based; conditions: probe Hoechst 33342, read-out: Imax
T2 sequence (Q9UNQ0 whole entry): T1 sequence (Q9UNQ0 whole entry)
Outline: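 Hoechst 33342 microplate assay in ABCG2-overexpressing MCF-7/Topo cells; maximal inhibitory effect taken as inhibition at the highest concentration (100 μM) of compound, expressed relative to the inhibition from 10 μM FTC set as 100%.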

[5] = Stability of the compound in DMEM measured over 24 hrs by HPLC analysis; format: physicochemical
Outline: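 Compounds incubated in assay medium (DMEM with 10% fetal calf serum) at 37 °C; aliquots analysed by HPLC over 24 h for cleavage or degradation products.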

[6] = Cytotoxicity against human MCF7/Topo cells at 0.1 to 10 uM measured up to 120 hrs by crystal violet staining based assay; format: cell-based
Outline: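 Kinetic chemosensitivity assay on proliferating ABCG2-overexpressing MCF-7/Topo cells under long-term exposure at 100 nM, 1, 3 and 10 μM; 100 nM vinblastine as positive control, DMSO vehicle as negative control; growth curves followed over time.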

[7] = biological target: T1, Broad substrate specificity ATP-binding cassette transporter ABCG2; assay: Inhibition of ABCG2 (unknown origin) expressed in HEK293 cells assessed as reduction in mitoxantrone efflux measured after 30 mins by fluorescence assay; format: cell-based
[8] = biological target: T1, Broad substrate specificity ATP-binding cassette transporter ABCG2; assay: Inhibition of ABCG2 (unknown origin) expressed in MDCK2 cells incubated for 30 mins measured at 60 secs interval for 120 mins by Hoechst 33342 staining based fluorescence assay; format: cell-based

Sequence of ABCB1 (P08183 whole entry): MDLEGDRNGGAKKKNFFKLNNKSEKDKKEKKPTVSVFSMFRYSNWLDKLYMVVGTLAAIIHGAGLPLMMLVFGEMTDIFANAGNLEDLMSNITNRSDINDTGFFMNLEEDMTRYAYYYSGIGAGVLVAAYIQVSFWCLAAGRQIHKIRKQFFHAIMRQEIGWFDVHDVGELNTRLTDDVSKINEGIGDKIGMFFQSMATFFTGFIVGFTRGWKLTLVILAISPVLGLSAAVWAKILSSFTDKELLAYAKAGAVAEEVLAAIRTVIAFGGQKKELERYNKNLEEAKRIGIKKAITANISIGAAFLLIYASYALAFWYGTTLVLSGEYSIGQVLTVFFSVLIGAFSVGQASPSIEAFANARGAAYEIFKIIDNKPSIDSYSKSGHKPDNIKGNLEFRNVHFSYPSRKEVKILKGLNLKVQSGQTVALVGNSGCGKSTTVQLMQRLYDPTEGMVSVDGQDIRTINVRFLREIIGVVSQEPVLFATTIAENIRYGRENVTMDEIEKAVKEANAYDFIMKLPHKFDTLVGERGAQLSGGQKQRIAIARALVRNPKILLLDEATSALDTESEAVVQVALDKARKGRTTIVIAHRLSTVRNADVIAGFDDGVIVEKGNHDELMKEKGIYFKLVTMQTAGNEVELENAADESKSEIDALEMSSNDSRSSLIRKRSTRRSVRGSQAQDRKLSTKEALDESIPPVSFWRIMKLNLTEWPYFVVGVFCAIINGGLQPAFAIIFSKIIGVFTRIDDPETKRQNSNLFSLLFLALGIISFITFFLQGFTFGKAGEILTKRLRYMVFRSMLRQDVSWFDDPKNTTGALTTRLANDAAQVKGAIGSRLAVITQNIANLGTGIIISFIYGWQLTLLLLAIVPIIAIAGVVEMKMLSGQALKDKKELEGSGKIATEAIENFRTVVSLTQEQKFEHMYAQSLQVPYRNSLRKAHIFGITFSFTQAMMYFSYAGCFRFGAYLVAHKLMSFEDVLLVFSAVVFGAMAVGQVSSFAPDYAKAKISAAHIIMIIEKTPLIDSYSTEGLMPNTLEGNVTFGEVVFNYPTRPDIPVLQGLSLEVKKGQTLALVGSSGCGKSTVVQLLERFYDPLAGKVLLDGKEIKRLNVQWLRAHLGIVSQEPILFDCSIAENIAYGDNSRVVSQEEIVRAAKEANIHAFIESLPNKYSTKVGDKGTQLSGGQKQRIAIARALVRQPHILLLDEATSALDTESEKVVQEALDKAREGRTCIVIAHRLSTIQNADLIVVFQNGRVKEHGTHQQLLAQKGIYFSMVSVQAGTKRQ

Structure (SMILES)	inhibition at 10 min, 10 µM [1]	inhibition at 1 h, 10 µM [2]	IC50 [3]	Emax at 2 h, 100 µM [4]	Stability [5]	Activity [6]	IC50 [7]	IC50 [8]
COCCOCCOCCOc1cc2c(cc1OC)CCN(CC(=O)c1cccc(NC(=O)c3ccc4ccccc4n3)c1)C2	< 25%	< 25%	1130 nM	47%	Stable			
COc1cc2c(cc1OC)CN(CC(=O)c1ccc(C)c(NC(=O)c3ccc4ccccc4n3)c1)CC2	< 25%	< 25%	8760 nM	77%	Stable			
COCCOc1cc2c(cc1OC)CCN(CC(=O)c1ccc(C)c(NC(=O)c3ccc4ccccc4n3)c1)C2	< 25%	< 25%	23200 nM	79%	Stable			
COc1cc2c(cc1OC)CN(CCOc1ccc(/C=C/C(=O)c3ccc(C)c(NC(=O)c4ccc5ccccc5n4)c3)cc1)CC2	< 25%	< 25%	880 nM	86%	Stable	Dose-dependent effect		
COc1cc(OC)c(C(=O)/C=C/c2ccc3nccnc3c2)cc1OC							1400 nM	
COCCOCCOCCOc1cc2c(cc1OC)CCN(CC(=O)c1ccc(C)c(NC(=O)c3ccc4ccccc4n3)c1)C2	< 25%	< 25%	6650 nM	86%	Stable	Non-Toxic		
COc1cc2c(cc1OC)CN(CC(=O)c1cccc(NC(=O)c3ccc4ccccc4n3)c1)CC2	< 25%	< 25%	6730 nM	77%	Stable			
COCCOCCOCCOc1cc2c(cc1OC)CCN(CCOc1ccc(/C=C/C(=O)c3cccc(NC(=O)c4ccc5ccccc5n4)c3)cc1)C2	< 25%	< 25%	2830 nM	81%	Stable			
COCCOc1cc2c(cc1OC)CCN(CCOc1ccc(/C=C/C(=O)c3ccc(C)c(NC(=O)c4ccc5ccccc5n4)c3)cc1)C2	< 25%	< 25%	1550 nM	97%	Stable			
COc1ccc(/C=C/C(=O)c2ccccc2NC(=O)c2cccs2)cc1OC								501 nM
COCCOc1cc2c(cc1OC)CCN(CC(=O)c1cccc(NC(=O)c3ccc4ccccc4n3)c1)C2	< 25%	< 25%	14400 nM	55%	Stable			
COCCOCCOCCOc1cc2c(cc1OC)CCN(CCOc1ccc(/C=C/C(=O)c3ccc(C)c(NC(=O)c4ccc5ccccc5n4)c3)cc1)C2	< 25%	< 25%	2720 nM	111%	Stable			
COCCOc1cc2c(cc1OC)CCN(CCOc1ccc(/C=C/C(=O)c3cccc(NC(=O)c4ccc5ccccc5n4)c3)cc1)C2	< 25%	< 25%	2130 nM	72%	Stable			
COc1cc2c(cc1OC)CN(CCOc1ccc(/C=C/C(=O)c3cccc(NC(=O)c4ccc5ccccc5n4)c3)cc1)CC2	< 25%	< 25%	4080 nM	79%	Stable			
